Experiment [1] can be described thus: Inhibition of luciferase (unknown origin) using deacetylated peptide as substrate assessed as luminescence at 25 uM after 30 mins relative to control. Details: scale not given: the % may be the effect or the level left.
Experiment [2] can be described thus: Inhibition of luciferase (unknown origin) using deacetylated peptide as substrate assessed as luminescence at 100 uM after 30 mins relative to control. Details: scale not given: the % may be the effect or the level left.
Experiment [3] deals with T1, NAD-dependent protein deacetylase sirtuin-1 (Homo sapiens) (UniProt Q96EB6).
T1 sequence (whole entry): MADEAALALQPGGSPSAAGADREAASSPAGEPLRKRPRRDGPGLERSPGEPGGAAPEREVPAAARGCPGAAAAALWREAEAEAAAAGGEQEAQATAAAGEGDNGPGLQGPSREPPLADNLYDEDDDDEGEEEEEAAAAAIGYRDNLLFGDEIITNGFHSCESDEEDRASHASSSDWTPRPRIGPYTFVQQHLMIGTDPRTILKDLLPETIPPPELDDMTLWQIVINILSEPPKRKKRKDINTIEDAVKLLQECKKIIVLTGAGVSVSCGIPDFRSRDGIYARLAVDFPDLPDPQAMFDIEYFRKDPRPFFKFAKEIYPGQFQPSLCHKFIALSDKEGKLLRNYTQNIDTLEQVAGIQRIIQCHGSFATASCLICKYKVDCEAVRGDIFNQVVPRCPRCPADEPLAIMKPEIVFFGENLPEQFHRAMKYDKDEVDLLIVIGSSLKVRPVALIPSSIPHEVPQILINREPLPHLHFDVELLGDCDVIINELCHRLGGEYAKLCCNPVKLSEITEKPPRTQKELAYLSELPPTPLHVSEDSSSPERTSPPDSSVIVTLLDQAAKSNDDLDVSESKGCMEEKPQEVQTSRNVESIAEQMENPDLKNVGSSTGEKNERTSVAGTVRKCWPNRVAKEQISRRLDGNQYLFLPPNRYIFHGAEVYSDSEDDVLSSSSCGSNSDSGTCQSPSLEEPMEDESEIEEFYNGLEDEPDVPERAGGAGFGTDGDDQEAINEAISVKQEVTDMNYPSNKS
The experiment can be described thus: Inhibition of human recombinant SIRT1 assessed as deacetylation of N-acetyl lysine residue in p53 (317 to 320) at 10 uM after 30 mins by luciferase-mediated luminescence assay relative to control. The procedure, abridged:
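Recombinant human SIRT1 at 0.1 unit/well, with the enzyme amount chosen from the mid-linear range of a signal-to-noise titration, in Sirt-Glo buffer. Serially diluted inhibitor in DMSO covers a 10^3-fold range, with 2.5% DMSO final. The single-point screen is at a fixed 10 µM. Enzyme and inhibitor were agitated 30 min at 25 °C, then Sirt-Glo reagent added and shaken another 30 min at 25 °C before luminescence was read. Activity is % of the enzyme-only control after blank subtraction. IC50 comes from a sigmoidal fit of % activity against log concentration, run in triplicate across ≥2 independent experiments.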

A further experiment deals with HepG2. The experiment can be described thus: Growth inhibition of human HepG2 cells after 72 hrs by MTS assay. In kind it is functional, cell-based. The following applies: HepG2, 72 h. The procedure, abridged:
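Cells in DMEM with 10% heat-treated FBS and penicillin/streptomycin, subcultured at 85–90% confluence and used within 15 passages. Seeded 2500 cells/well and grown 24 h, then compound was added (0.5% v/v DMSO final) for 72 h at 37 °C, 5% CO2. MTS was added for 4 h in the dark and absorbance read at 490 nm. Viability is corrected for compound and vehicle blanks.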
On the technique in general: Tetrazolium assays rely on reduction of a dye to a coloured formazan, in cell work by metabolically active cells.

Experiment [4] relates to MDA-MB-231. Briefly: Induction of apoptosis in human MDA-MB-231 cells assessed as upregulation of cleaved caspase-3 protein expression at 2 to 8 uM after 24 hrs by Western blot analysis. It is filed as functional, cell-based. Put shortly:
(§1)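 Cells seeded at 50,000 cells/mL in high-glucose DMEM containing compound (0.5% v/v DMSO) and incubated at 37 °C, 5% CO2: HepG2 6 h, MDA-MB-231 24 h. Washed cells were lysed on ice ≥20 min in Tris/NaCl/EDTA/Triton buffer with protease and phosphatase inhibitors, then protein measured by Bradford. SDS-PAGE blots were probed overnight at 4 °C with primary antibodies and detected by HRP/ECL, with re-probing after stripping. Each blot was repeated ≥3 times.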
Background: In western blotting, separated proteins are transferred to a membrane and probed.

The species named for experiment [5] is Homo sapiens. Briefly: Inhibition of protease (unknown origin) using deacetylated peptide as substrate assessed as luminescence at 100 uM after 30 mins relative to control. Details: scale not given: the % may be the effect or the level left.
For experiment [6], the target named is T2, NAD-dependent protein deacetylase sirtuin-1 (Homo sapiens, UniProt Q96EB6).
T2 sequence (Q96EB6 whole entry): T1 sequence (whole entry)
Briefly: Inhibition of human recombinant SIRT1 assessed as deacetylation of N-acetyl lysine residue in p53 (317 to 320) after 30 mins by luciferase-mediated luminescence assay.

Experiment [7] concerns the target T3, NAD-dependent protein deacetylase sirtuin-2 (Homo sapiens) (UniProt Q8IXJ6).
T3 sequence (whole entry): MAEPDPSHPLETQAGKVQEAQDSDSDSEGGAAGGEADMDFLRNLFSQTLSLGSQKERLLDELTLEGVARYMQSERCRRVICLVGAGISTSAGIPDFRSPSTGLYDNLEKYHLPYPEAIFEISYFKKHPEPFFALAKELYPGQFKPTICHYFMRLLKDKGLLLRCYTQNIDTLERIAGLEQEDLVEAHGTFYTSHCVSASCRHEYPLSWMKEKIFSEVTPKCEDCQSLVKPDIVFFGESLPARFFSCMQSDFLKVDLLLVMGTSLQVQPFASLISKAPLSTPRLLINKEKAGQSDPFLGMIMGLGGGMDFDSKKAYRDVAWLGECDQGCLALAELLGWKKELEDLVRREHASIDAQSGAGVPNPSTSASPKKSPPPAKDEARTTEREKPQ
The experiment can be described thus: (§2) Non-competitive inhibition of human recombinant SIRT2 using Z-QPK(Me)2K(Ac) as substrate assessed as decrease in maximal enzyme activity preincubated for 60 mins followed by substrate addition measured after 30 mins by double-reciprocal plot analysis in presence of 5 mM NAD+. Put shortly: (§3)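 Recombinant human SIRT2 at 0.2 unit/well, preincubated 60 min at 25 °C (400 rpm) with inhibitor at four levels including zero, 2.5% DMSO. Detection reagent (acetylated Z-QPK(Me)2K(Ac)-aminoluciferin, NAD and developer) was premixed 60 min at 37 °C, added, and incubated 30 min at 25 °C before luminescence was read. For line 17, substrate was varied (4.12–333.3 µM) at fixed NAD. For line 16, NAD was varied (four levels) at 38.5 µM substrate. Double-reciprocal plots were made, and their slopes replotted against inhibitor concentration for apparent Ki.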

Experiment [8] addresses T4, NAD-dependent protein deacetylase sirtuin-2 (Homo sapiens, UniProt Q8IXJ6).
T4 sequence (Q8IXJ6 whole entry): T3 sequence (whole entry)
The experiment is described as §2. To be noted: read-out: Ki(app). The procedure, abridged:
as §3

The species named for experiment [9] is Homo sapiens. Briefly: Inhibition of protease (unknown origin) using deacetylated peptide as substrate assessed as luminescence at 10 uM after 30 mins relative to control. Details: scale not given: the % may be the effect or the level left. Put shortly: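 Counter-screen without sirtuin: compound from DMSO stock diluted in Sirt-Glo buffer, then Sirt-Glo reagent added carrying non-acetylated control peptide. DMSO was 2.5% v/v. Mixed by shaking 30 min at 25 °C, then luminescence read. Result is % of control (peptide plus reagent in vehicle) after subtracting the vehicle-only blank.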

The nature of experiment [10]: Cytotoxicity against human IMR90 cells assessed as cell viability after 72 hrs by MTS assay. It is filed as cell-based. To be noted: IMR-90, 72 h.
Experiment [11] has as its system MDA-MB-231. The experiment can be described thus: Induction of apoptosis in human MDA-MB-231 cells assessed as upregulation of cleaved PARP protein expression at 2 to 8 uM after 24 hrs by Western blot analysis. In kind it is functional, cell-based. The procedure, abridged:
as §1

The source made the active and inactive calls. No cut-off for these calls is given here.

For the compound `CCCCCCCCn1c2c(c3cc(-c4ccc(S(C)(=O)=O)cc4)ccc31)CNCC2`, the Activity in experiment [1] was 94.9%; in [2], 94.3%; in the experiment filed under Homo sapiens [5], 94.3%; in the experiment filed under Homo sapiens [9], 96.5%. Moreover, the inhibition was 48.5% in experiment [3] and “Dose-dependent effect” in [7]. For the same compound, the half-inhibitory concentration (IC50) is 2100 nM in the experiment on HepG2, 16.7 µM in experiment [6] and 2720 nM in experiment [10]. Further, the outcome in the experiment on MDA-MB-231 [4] and with MDA-MB-231 [11] was Active. Besides, in experiment [8], the Ki came out at 2280 nM.

What is called inhibition is the drop in the measured response relative to a control, in per cent. By IC50 is commonly meant the concentration at which inhibition is half-maximal.
